NPR2 activator – GC-B (human) receptor activation | P20594 | HEK293-GC-B cells, CNP EC30, cGMP TR-FRET; 0% at EC30 CNP, 100% saturating CNP | activation, % at 10 µM | actives 0.11% (n = 370,000) | AID 1920062;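 active = activation at 10 µM reaching about 35% in either raw or pattern-adjusted values, limit read from the data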
GC-A act – GC-A (human) enzyme activation; P16066; HEK293 GC-A cells, cGMP TR-FRET, EC30 ANP; 0% at EC30 ANP, 100% saturating ANP; activation, % at 10 µM; actives 0.14% (n = 370,000); AID 1671463; in the data active = activation above about 40%
Target sequence (P16066 whole entry, looked up): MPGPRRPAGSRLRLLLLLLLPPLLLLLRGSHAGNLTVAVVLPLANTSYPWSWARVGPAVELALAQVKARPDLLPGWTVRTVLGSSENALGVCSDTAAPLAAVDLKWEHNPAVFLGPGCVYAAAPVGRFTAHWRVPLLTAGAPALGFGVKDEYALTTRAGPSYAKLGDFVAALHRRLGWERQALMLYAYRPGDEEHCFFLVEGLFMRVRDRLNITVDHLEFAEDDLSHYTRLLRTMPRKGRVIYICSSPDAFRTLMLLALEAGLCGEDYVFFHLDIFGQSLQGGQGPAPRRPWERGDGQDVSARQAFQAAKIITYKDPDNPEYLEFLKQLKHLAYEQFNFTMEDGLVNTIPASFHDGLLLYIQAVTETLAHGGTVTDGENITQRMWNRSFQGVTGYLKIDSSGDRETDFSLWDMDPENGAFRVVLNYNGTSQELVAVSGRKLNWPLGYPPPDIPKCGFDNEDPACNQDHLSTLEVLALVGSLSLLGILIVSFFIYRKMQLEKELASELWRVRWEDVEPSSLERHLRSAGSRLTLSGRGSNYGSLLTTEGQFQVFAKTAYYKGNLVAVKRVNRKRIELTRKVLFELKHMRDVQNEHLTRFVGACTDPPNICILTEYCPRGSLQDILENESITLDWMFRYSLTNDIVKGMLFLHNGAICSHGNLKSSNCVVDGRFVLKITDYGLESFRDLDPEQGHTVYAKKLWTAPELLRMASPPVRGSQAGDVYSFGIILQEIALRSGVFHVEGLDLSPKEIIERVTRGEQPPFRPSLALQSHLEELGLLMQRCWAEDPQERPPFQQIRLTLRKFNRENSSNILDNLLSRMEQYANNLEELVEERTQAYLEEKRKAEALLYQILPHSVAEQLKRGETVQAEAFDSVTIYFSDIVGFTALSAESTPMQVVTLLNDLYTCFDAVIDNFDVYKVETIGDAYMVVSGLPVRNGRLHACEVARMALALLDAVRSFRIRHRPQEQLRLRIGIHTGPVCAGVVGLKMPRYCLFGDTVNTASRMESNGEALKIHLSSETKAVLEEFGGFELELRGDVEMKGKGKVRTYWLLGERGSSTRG
GalR3 antagonist – human GalR3 antagonism; O60755; HEK293 GalR3-CNG cAMP membrane potential fluorescence; galR3 body fused to GalR1 C-terminus; inhibition, % at 3 µM; actives 0.44% (n = 360,000); AID 651719;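 active = inhibition above the screen-wide average plus 3 SD, cut at about 13% in these data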;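 also: forskolin and galanin both at EC90 stimulate the cells; cAMP rise reported by CNG channel membrane potential dye signal; 0% = forskolin plus galanin with DMSO and 100% = forskolin alone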
Arr AP2 block – blocks beta-arrestin peptide binding to AP2 adaptin | inhibition, % at 10 µM | actives 0.31% (n = 340,000) | FITC-arrestin peptide / GST-AP2 beads, flow cytometry; AP2 beta2 appendage carries R879A mutation | AID 504490;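 active = inhibition above a set limit, near 3 SD of compounds lacking own fluorescence, cut at about 54% in these data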;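 also: plate controls were DMSO wells for no effect and 5 µM unlabelled arrestin peptide for full effect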
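system = GST-tagged AP2 beta2-adaptin appendage (R879A) on 4 µm glutathione beads | reagent = FITC-labelled arrestin peptide probe, 50 nM final | schedule = compound with beads 12 min RT, then probe 1 h RT | signal = HyperCyt-sampled flow cytometry, FL1 channel, ex 488/em 535 nm | read-out = percent response from loss of bead-bound FITC fluorescence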
GalR3 conf – confirmation of human galanin receptor 3 antagonists; shares compounds with GalR3 antagonist; HEK293 GalR3 CNG cAMP biosensor, membrane potential fluorescence; galR3 fused to GalR1 carboxy tail; challenged with forskolin and galanin at EC90; inhibition, % at 3 µM; actives 59% (n = 1,600); AID 652245;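 active = inhibition above the primary screen's cutoff, the mean inhibition of all screened compounds plus 3 SD, cut at about 13% in these data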;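 also: 0% = forskolin plus galanin and 100% = forskolin alone with DMSO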
HEK-CNG parental – acts as nonspecific agonist in parental HEK-CNG cells; actives 10% (n = 1,600); activation, % at 3 µM; shares compounds with GalR3 antagonist; HEK293-CNG parental cells, cAMP membrane potential fluorescence; normalised: DMSO wells 0%, forskolin wells 100%; in the data active = activation above about 1.3%
Starred values were filed as active, the others as inactive; . = no result shown. An excerpt weighted towards active compounds, which were near 0.94% of everything screened.

SMILES	NPR2 activator	GC-A act	GalR3 antagonist	Arr AP2 block	GalR3 conf	HEK-CNG parental
CCOC(=O)c1cnc(-n2nc(C)cc2C)nc1NC1CCCCC1	-2	-2	34*	3	73*	6.8*
CCN1C(=O)N[C@@H](c2cccs2)C(C(=O)OC)=C1C	-4	-1	4	1	.	.
COc1ccc(-c2cc(C#N)nc(Oc3ccc(Cl)cc3)n2)cc1	-2	5	-5	22	.	.
Cc1ccc(CNC(=O)c2ccc(N3CCC4(CC3)CC(c3cccc(Br)c3)=NO4)c(NC(=O)c3ccccc3)c2)cc1	2	2	14*	7	23*	1
COC(=O)C1=C(C(C)=O)C(c2ccc(C)cc2)n2nnnc2N1 (centres undefined)	6	3	-3	39	.	.
N#Cc1ccc(Cn2ccc3ccc(-c4ccc5ccn(Cc6ccccc6)c5c4)cc32)cc1	-4	-2	.	.	.	.
CCOc1cc(C=NN2CCN(Cc3ccc(C)cc3)CC2)ccc1O	1	-1	.	.	.	.
CC(=O)Nc1ccc(OCC(O)Cn2c3ccccc3c3ccccc32)c(C)c1 (centres undefined)	-5	-1	15*	20	41*	-2
O=C(c1ccc(S(=O)(=O)c2ccc(F)cc2)c([N+](=O)[O-])c1)N1CCCCCC1	0	0	44*	-5	49*	-1
C=CCn1c(SCc2ccc(C#N)cc2)nnc1-c1ccco1	0	-5	.	.	.	.
Cc1ccc(C(=O)c2cc([N+](=O)[O-])ccc2N2CC(C)OC(C)C2)cc1 (centres undefined)	-5	-5	-3	9	.	.
N#Cc1ccc(S(=O)(=O)NC(=O)[C@H]2O[C@@H](n3ccc(=O)[nH]c3=O)[C@H](O)[C@@H]2O)cc1	7	4	-3	.	.	.
OCC1OC(n2cnc3c(NC4CCCCC4)ncnc32)C(O)C1O (centres undefined)	-2	-1	36*	1	49*	0
C=CCN1[C@@H](CC(C)C)COc2cccc(NCCCN3CCOCC3)c2S1(=O)=O	0	1	-4	.	.	.
COc1ccc(/C=C2\SC(c3ccc(C)cc3)=NC2=O)cc1OC	-8	11	-7	5	.	.
CSc1ccc(C(=O)C2CCCN(C(=O)CCc3c(C)nn(C)c3C)C2)cc1 (centres undefined)	-5	3	86*	16	95*	0
COc1ccc(CN(C)C(=O)[C@@H](Cc2ccccc2)NC(=O)[C@H]2O[C@@H](n3ccc(N)nc3=O)[C@H](O)[C@@H]2O)cc1OC	-2	0	-7	.	.	.
COC(=O)C1=C(C)N(Cc2cccc(C(F)(F)F)c2)C(=NCc2cc(OC)c(OC)c(OC)c2)NC1CCc1ccccc1 (centres undefined)	-13	-19	-7	.	.	.
Cc1ccc(Oc2ccc(C(=O)NCc3ccncc3)cc2)cc1	-1	0	83*	0	97*	-1
O=C(Nc1ccncc1)c1ccc(Cl)c(S(=O)(=O)N2CCc3ccccc32)c1	-5	-11	40*	-14	61*	0
CN1C(=O)C(C)(C)c2cc(S(=O)(=O)N3CCCC(C(=O)Nc4ccc(Cl)cc4)C3)ccc21 (centres undefined)	1	-2	18*	5	25*	0
O=C(Nc1ccc(S(=O)(=O)Nc2ccccc2)cc1)c1ccc(CN2CCOCC2)cc1	-2	1	98*	13	110*	-1
CCn1ncc(C2=NOC(C(=O)NCc3ccccc3)C2)c1C (centres undefined)	-10	-2	16*	1	25*	1
COc1ccc(C(=O)C(=O)N2CCN(S(=O)(=O)c3cccc4c(N(C)C)cccc34)CC2)cc1OC	3	5	-8	.	.	.
COc1ccc(/C=N/NC(=O)C(C)Sc2ccccn2)cc1[N+](=O)[O-] (centres undefined)	-6	1	19*	-21	3	0
Cc1ccc(-c2cc(C(F)(F)F)n3nc(C(=O)N4CCN5CCCC5C4)cc3n2)cc1 (centres undefined)	7	8	-8	23	.	.
COCCCNC(=O)C[C@H]1C(=O)N(Cc2ccc(OC)cc2)C2=CCCCC[C@@]21C(=O)OC	-3	-2	.	.	.	.
Cc1cccc(NC(=O)CSc2nsc(SCC(=O)Nc3cccc(C)c3)c2C#N)c1	6	0	-2	0	.	.
COc1ccc(/C=N/NC(=O)C(=O)N2CCCCCC2)cc1[N+](=O)[O-]	1	1	17*	-14	22*	0

Screening data from PubChem.
